Key:
Mus musculus [1] = assay: Tested for cures, represents a 30-day survival, ratio of treated and control was reported; dose range ip 200-12.5 mg/kg; format: functional
Mus musculus [2] = assay: Toxicity against mouse L1210 Leukemia as number of animals survived/number of animals treated at the Optimal dose of 200 mg/kg; 6/6, dose range ip 200-12.5 mg/kg.; format: functional; details: route intraperitoneal
Mus musculus [3] = assay: Animal weight difference at the Optimal dose of 100 mg/kg against mouse L1210 Leukemia; dose range ip 200-12.5 mg/kg; format: functional; details: route intraperitoneal
Mus musculus [4] = assay: Tested for cures, represents a 30-day survival, ratio of treated and control against Ependymoblastoma Tumor was reported; dose range 12-0.75 mg/kg; format: functional
Method in brief: (§1)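 Mouse ependymoblastoma implanted intracerebrally to test CNS antitumour activity. Groups of 10 mice were dosed on days 1-5 over the stated dose range. Toxicity is scored as survivors on day 5 after the first injection. Activity is given as % T/C at the optimum dose, and a cure is defined as 30-day survival.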

Mus musculus [5] = assay: Animal weight difference at the Optimal dose of 25 mg/kg against mouse L1210 Leukemia; dose range ip 50-6.25 mg/kg; details: route intraperitoneal
Mus musculus [6] = assay: Tested for cures, represents a 30-day survival, ratio of treated and control was reported; dose range ip 50-6.25 mg/kg; format: functional
Mus musculus [7] = assay: Toxicity against mouse L1210 Leukemia as number of animals survived/number of animals treated at the Optimal dose of 25 mg/kg; 6/6, dose range ip 50-6.25 mg/kg.; details: route intraperitoneal
Mus musculus [8] = assay: Toxicity against Ependymoblastoma Tumor number of animals survived/number of animals treated at the Optimal dose of 12.0 mg/kg; dose range 12-0.75 mg/kg; format: functional; method in brief: as §1
Mus musculus [9] = assay: Animal weight difference at the Optimal dose of 12.0 mg/kg against Ependymoblastoma Tumor; dose range 12-0.75 mg/kg; format: functional
[10] = test system: L1210 leukemia (Mus musculus); assay: Tested for cures, represents a 30-day survival, ratio of treated and control against L1210 leukemia was reported; dose range ip 400-12.5 mg/kg
Mus musculus [11] = assay: Animal weight difference at the Optimal dose of 200 mg/kg against mouse L1210 Leukemia; dose range ip 400-12.5 mg/kg; format: functional; details: route intraperitoneal
Mus musculus [12] = assay: Toxicity against mouse L1210 Leukemia as number of animals survived/number of animals treated at the Optimal dose of 200 mg/kg; 5/6, dose range ip 400-12.5 mg/kg.; format: functional; details: route intraperitoneal
Mus musculus [13] = assay: Toxicity against mouse L1210 Leukemia as number of animals survived/number of animals treated at the Optimal dose of 100 mg/kg; 6/6, dose range ip 200-12.5 mg/kg; format: functional; details: route intraperitoneal
Mus musculus [14] = assay: Animal weight difference at the Optimal dose of 50 mg/kg against mouse L1210 Leukemia; dose range ip 400-12.5 mg/kg.; details: route intraperitoneal
Mus musculus [15] = assay: Tested for cures, represents a 30-day survival, ratio of treated and control was reported; dose range ip 400-12.5 mg/kg.; format: functional
Mus musculus [16] = assay: Toxicity against mouse L1210 Leukemia as number of animals survived/number of animals treated at the Optimal dose of 50 mg/kg; 6/6, dose range ip 400-12.5 mg/kg.; format: functional; details: route intraperitoneal
Mus musculus [17] = assay: Toxicity against Ependymoblastoma Tumor number of animals survived/number of animals treated at the Optimal dose of 16.0 mg/kg; dose range 16-2 mg/kg
Mus musculus [18] = assay: Tested for cures, represents a 30-day survival, ratio of treated and control against Ependymoblastoma Tumor was reported; dose range 16-2 mg/kg; format: functional; method in brief: as §1
Mus musculus [19] = assay: Animal weight difference at the Optimal dose of 16.0 mg/kg against Ependymoblastoma Tumor; dose range 16-2 mg/kg

CCN(N=O)C(=O)Nc1ccc(C2CC(=O)N(C)C2=O)cc1 (stereo unspecified)
T/C (Mus musculus [1]): 126%
Ratio (Mus musculus [2]): 6
T-C (Mus musculus [3]): -3.8 g

CN1C(=O)CC(c2ccc(NC(=O)N(CCCl)N=O)cc2)C1=O (stereo unspecified)
T/C (Mus musculus [4]): 240%
T-C (Mus musculus [5]): -4.6 g
T/C (Mus musculus [6]): 196%
Ratio (Mus musculus [7]): 6
Ratio (Mus musculus [8]): 9
T-C (Mus musculus [9]): -3.8 g

CCCCN(N=O)C(=O)Nc1ccc(C2CC(=O)N(C)C2=O)cc1 (stereo unspecified)
T/C [10]: 120%
T-C (Mus musculus [11]): -2.8 g
Ratio (Mus musculus [12]): 5

CN(N=O)C(=O)Nc1ccc(C2CC(=O)N(C)C2=O)cc1 (stereo unspecified)
T/C (Mus musculus [1]): 127%
Ratio (Mus musculus [13]): 6
T-C (Mus musculus [3]): -1.2 g

CCCN(N=O)C(=O)Nc1ccc(C2CC(=O)N(C)C2=O)cc1 (stereo unspecified)
T-C (Mus musculus [14]): 0.8 g
T/C (Mus musculus [15]): 109%
Ratio (Mus musculus [16]): 6

O=NN(CCCl)C(=O)NCCCl [CARMUSTINE]
Ratio (Mus musculus [17]): 10
T/C (Mus musculus [18]): 300%
T-C (Mus musculus [19]): -3.4 g

Reference: ChEMBL document CHEMBL1121412, “Synthesis and anticancer activity of nitrosourea derivatives of phensuximide” (1980)
